Source: ChEMBL document CHEMBL1641445, “Synthesis, antiprotozoal, antimicrobial, β-hematin inhibition, cytotoxicity and methemoglobin (MetHb) formation activities of bis(8-aminoquinolines)” (Bioorg Med Chem, 2011)
Activity calls are given as the source filed them. No cut-off for these calls is given here.

Columns and labels:
[1] = Hematotoxicity against RBC assessed as formation of methemoglobin at 20 ug/ml relative to control; assay type: cell-based; settings: erythrocyte
Method in brief: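 Metabolism-linked methemoglobin toxicity in vitro. Percent MetHb formation was determined at 20 µg/mL of compound relative to vehicle control.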

Plasmodium falciparum [2] = experiment: Antimalarial activity against chloroquine-resistant Plasmodium falciparum W2 by LDH assay; assay type: functional, organism-based; settings: Plasmodium falciparum, W2; read-out: IC50
Method in brief: (§1)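 Antiplasmodial activity was measured in vitro against P. falciparum blood-stage cultures. Read-out was parasite lactate dehydrogenase (LDH) activity, with IC50 values expressed in µg/mL. The same protocol was used for the D6 and W2 strains.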

Vero = experiment: Cytotoxicity against african green monkey Vero cells up to 10 ug/ml by neutral red assay; assay type: cell-based; settings: chlorocebus sabaeus
Method in brief: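 Vero (monkey kidney) cells were exposed up to a highest concentration of 10 µg/mL. Viability was read by neutral red uptake.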

[3] = Inhibition of beta-hematin formation; assay type: functional
Leishmania donovani = experiment: Antileishmanial activity against promastigotes of Leishmania donovani by alamar blue assay; assay type: functional, organism-based; settings: Leishmania donovani; for IC50: read-out: IC50
Plasmodium berghei [4] = experiment: Antimalarial activity against Plasmodium berghei infected in mouse assessed as negative parasitemia level at 100 mg/kg, po qd for 4 days measured up to 7 days; assay type: functional, organism-based; set-up: dose 100 mg/kg
Method in brief: (§2)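 Mice infected with P. berghei (sensitive strain), 6 per group, dosed orally at 10–100 mg/kg/day × 4. Suppression meant negative parasitemia in all treated animals up to D+7. Survivors were counted at D+60.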

Staphylococcus aureus [5] = experiment: Antibacterial activity against Staphylococcus aureus by CLSI method; assay type: functional, organism-based
Staphylococcus aureus [6] = experiment: Antibacterial activity against methicillin-resistant Staphylococcus aureus ATCC 43300 by CLSI method; assay type: functional, organism-based
Method in brief: (§3)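 Broth dilution method (NCCLS M7-A5). […] MIC is the lowest concentration allowing no detectable growth. MBC is the lowest concentration killing the organism. Highest test concentration was 20 µg/mL.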

[7] = system: Mycobacterium intracellulare; experiment: Antibacterial activity against Mycobacterium intracellular ATCC 23068 by CLSI method; assay type: functional, organism-based
[8] = system: Mycobacterium intracellulare; experiment: Antibacterial activity against Mycobacterium intracellular ATCC 23068 at 20 ug/ml by CLSI method; assay type: functional, organism-based
Candida albicans [9] = experiment: Antifungal activity against Candida albicans ATCC 90028; assay type: functional, organism-based
Candida albicans [10] = experiment: Antifungal activity against Candida albicans ATCC 90028 at 20 ug/ml; assay type: functional, organism-based
Cryptococcus neoformans [11] = experiment: Antifungal activity against Cryptococcus neoformans ATCC 90113; assay type: functional, organism-based
Aspergillus fumigatus = experiment: Antifungal activity against Aspergillus fumigatus ATCC 90906 at 20 ug/ml; assay type: functional, organism-based
Nakaseomyces glabratus = experiment: Antifungal activity against Candida glabrata at 20 ug/ml; assay type: functional, organism-based
Pichia kudriavzevii = experiment: Antifungal activity against Candida krusei at 20 ug/ml; assay type: functional, organism-based
Plasmodium berghei [12] = experiment: Antimalarial activity against Plasmodium berghei infected in mouse assessed as negative parasitemia level at 10 mg/kg, po qd for 4 days measured up to 7 days; assay type: functional, organism-based; set-up: dose 10 mg/kg; method in brief: as §2
Plasmodium berghei [13] = experiment: Antimalarial activity against Plasmodium berghei infected in mouse assessed as complete elimination of malaria parasites from animals at 25 mg/kg, po qd for 4 days measured up to 60 days; assay type: functional, organism-based; set-up: dose 25 mg/kg
Method in brief: (§4)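 Rodent P. berghei (sensitive strain) blood-schizontocidal model, 6 mice per group. Compounds were given orally once daily for 4 days at 10, 25, 50 or 100 mg/kg/day. Cure meant complete parasite elimination with survival to day D+60.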

Plasmodium berghei [14] = experiment: Antimalarial activity against Plasmodium berghei infected in mouse assessed as complete elimination of malaria parasites from animals at 50 mg/kg, po qd for 4 days measured up to 60 days; assay type: functional, organism-based; set-up: dose 50 mg/kg; method in brief: as §4
Plasmodium berghei [15] = experiment: Antimalarial activity against Plasmodium berghei infected in mouse assessed as complete elimination of malaria parasites from animals at 100 mg/kg, po qd for 4 days measured up to 60 days; assay type: functional, organism-based; set-up: dose 100 mg/kg; method in brief: as §4
Plasmodium falciparum [16] = experiment: Antimalarial activity against chloroquine-sensitive Plasmodium falciparum D6 by LDH assay; assay type: functional, organism-based; settings: Plasmodium falciparum, D6; read-out: IC50; method in brief: as §1
Staphylococcus aureus [17] = experiment: Antibacterial activity against methicillin-resistant Staphylococcus aureus ATCC 43300 at 20 ug/ml by CLSI method; assay type: functional, organism-based; method in brief: as §3
Cryptococcus neoformans [18] = experiment: Antifungal activity against Cryptococcus neoformans ATCC 90113 at 20 ug/ml; assay type: functional, organism-based

Structure (SMILES)	Methemoglobin formation [1] [%]	IC50 (Plasmodium falciparum [2]) [µg/mL]	Activity (Vero)	IC50 [3] [µM]	IC90 (Leishmania donovani) [µg/mL]	IC50 (Leishmania donovani) [µg/mL]	IC50 (Staphylococcus aureus [6]) [µg/mL]	MBC (Staphylococcus aureus [6]) [µg/mL]	MIC (Staphylococcus aureus [6]) [µg/mL]	IC50 [7] [µg/mL]	MIC [7] [µg/mL]	IC50 (Candida albicans [9]) [µg/mL]	MFC (Candida albicans [10])	IC50 (Cryptococcus neoformans [11]) [µg/mL]	MFC (Cryptococcus neoformans [11]) [µg/mL]	MIC (Cryptococcus neoformans [11]) [µg/mL]	Activity (Aspergillus fumigatus)	Activity (Nakaseomyces glabratus)	Activity (Pichia kudriavzevii)	MIC (Candida albicans [10])	other results
COc1cc(NC(C)CCCNC(=O)NC(CCCCN)C(=O)NCCCC(C)Nc2cc(OC)cc3ccc(C(C)(C)C)nc23)c2nc(C(C)(C)C)ccc2c1.Cl (single isomer, unassigned)	2.25	1.3	Non-toxic	45	36	21	1.97	5	5	7.12	20	17.9	inactive	6.45	10	10	inactive	inactive	inactive	–	Activity (Plasmodium berghei [4]): Active; IC50 (Staphylococcus aureus [5]): 2.58 µg/mL; MBC (Staphylococcus aureus [5]): 5 µg/mL; MIC (Staphylococcus aureus [5]): 5 µg/mL; MBC [8]: inactive; MIC (Candida albicans [9]): 20 µg/mL
COc1cc(NC(C)CCCNC(=O)N[C@H](CCCN)C(=O)NCCCC(C)Nc2cc(OC)cc3ccc(C(C)(C)C)nc23)c2nc(C(C)(C)C)ccc2c1.Cl (some centres not stated)	2.3	0.3	Non-toxic	10.8	34	20	1.78	5	5	10	20	> 20	inactive	9.97	20	–	inactive	inactive	inactive	inactive	Activity (Plasmodium berghei [12]): Active; Activity (Plasmodium berghei [13]): Active; Activity (Plasmodium berghei [14]): Active; Activity (Plasmodium berghei [15]): Active; IC50 (Staphylococcus aureus [5]): 2.73 µg/mL; MBC (Staphylococcus aureus [5]): 5 µg/mL; MIC (Staphylococcus aureus [5]): 5 µg/mL; MBC [8]: inactive
COc1cc(NC(C)CCCNCCNCCNCCCC(C)Nc2cc(OC)cc3cccnc23)c2ncccc2c1.Cl.Cl (configuration not stated)	8.4	1.5	Non-toxic	180	27	–	–	–	–	10	20	–	inactive	15	20	20	inactive	inactive	inactive	inactive	IC50 (Plasmodium falciparum [16]): 2.6 µg/mL; Activity (Plasmodium berghei [12]): Active; Activity (Plasmodium berghei [13]): Active; Activity (Plasmodium berghei [14]): Active; Activity (Plasmodium berghei [15]): Active; MBC [7]: 20 µg/mL; IC50 (Staphylococcus aureus [17]): Not Active; MBC (Staphylococcus aureus [17]): inactive; MIC (Staphylococcus aureus [17]): inactive; IC50 (Candida albicans [10]): Not Active
COc1cc(NC(C)CCCNC(=S)NCCCC(C)Nc2cc(OC)cc3cccnc23)c2ncccc2c1.Cl.Cl (configuration not stated)	3.7	2.4	Non-toxic	> 1000	20	4	3	10	5	4.5	–	10	inactive	15	–	–	inactive	inactive	inactive	–	IC50 (Plasmodium falciparum [16]): 2.3 µg/mL; MFC (Cryptococcus neoformans [18]): inactive; MIC (Cryptococcus neoformans [18]): inactive
COc1cc(NC(C)CCCNCOC(=O)NCCCC(C)Nc2cc(OC)cc3cccnc23)c2ncccc2c1.Cl.Cl (configuration not stated)	5.3	–	Non-toxic	101	38	20	–	–	–	–	–	–	inactive	4.5	5	5	inactive	inactive	inactive	inactive	IC50 (Plasmodium falciparum [16]): 2.6 µg/mL; Activity (Plasmodium berghei [4]): Active; IC50 (Candida albicans [10]): Not Active
